Data from ChEMBL document CHEMBL1156261, “Evaluation of substituted N,N'-diarylsulfonamides as activators of the tumor cell specific M2 isoform of pyruvate kinase” (J Med Chem, 2010).
In brackets after ≈: the same amount, converted by molar mass. One block for each compound: values may come before it. Activity calls are given as the source filed them.

Assays:
[1] = molecular target: Pyruvate kinase PKLR (Homo sapiens) (UniProt P30613); assay: Activation of PKR assessed as pyruvate formation by fluorescent pyruvate kinase-lactate dehydrogenase coupled assay relative to control; set-up: concentration or dose not given beside the values
Pyruvate kinase PKM [2] = molecular target: T1, Pyruvate kinase PKM (Homo sapiens, UniProt P14618); assay: Activation of PKM1 assessed as pyruvate formation by fluorescent pyruvate kinase-lactate dehydrogenase coupled assay
Target sequence in this assay (P14618 2-531 limits assumed): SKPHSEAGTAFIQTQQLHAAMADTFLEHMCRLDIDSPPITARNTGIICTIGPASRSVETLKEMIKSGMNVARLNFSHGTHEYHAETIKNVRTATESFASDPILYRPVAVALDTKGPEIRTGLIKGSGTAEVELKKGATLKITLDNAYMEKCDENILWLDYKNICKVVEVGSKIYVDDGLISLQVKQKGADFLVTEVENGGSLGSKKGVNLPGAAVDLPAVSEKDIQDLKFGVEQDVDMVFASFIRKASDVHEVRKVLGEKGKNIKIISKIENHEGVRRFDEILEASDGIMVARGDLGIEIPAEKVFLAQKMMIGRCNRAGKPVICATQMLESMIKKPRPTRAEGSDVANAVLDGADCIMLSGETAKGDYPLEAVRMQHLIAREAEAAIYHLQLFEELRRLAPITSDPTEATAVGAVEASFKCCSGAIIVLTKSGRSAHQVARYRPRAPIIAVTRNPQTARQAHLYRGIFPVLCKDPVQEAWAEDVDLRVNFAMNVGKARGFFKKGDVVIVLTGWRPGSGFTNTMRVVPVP

[3] = molecular target: Pyruvate kinase PKLR (Homo sapiens) (UniProt P30613); assay: Activation of PKL assessed as pyruvate formation by fluorescent pyruvate kinase-lactate dehydrogenase coupled assay relative to control; set-up: concentration or dose not given beside the values
[4] = molecular target: Pyruvate kinase PKLR (Homo sapiens) (UniProt P30613); assay: Activation of PKR assessed as ATP product formation by luminescent pyruvate kinase-luciferase coupled assay relative to control; set-up: concentration or dose not given beside the values
Summary of the method: (§1)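 Luciferase-coupled ATP production assay run as for PKM2: imidazole pH 7.2 buffer with KCl, MgCl2, Tween 20 and BSA, 0.1 mM ADP, 0.5 mM PEP, 1 h at r.t., Kinase-Glo luminescence. Enzyme final concentrations were PKM1 1 nM, PKL 0.1 nM, PKR 0.1 nM. % activation normalized to DMSO (neutral) and no-enzyme controls.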

Pyruvate kinase PKM [5] = molecular target: T1, Pyruvate kinase PKM; assay: Activation of PKM1 assessed as ATP product formation by luminescent pyruvate kinase-luciferase coupled assay; summary of the method: as §1
Target sequence in this assay (P14618 2-531 limits assumed): as above

[6] = molecular target: Pyruvate kinase PKLR (Homo sapiens) (UniProt P30613); assay: Activation of PKL assessed as ATP product formation by luminescent pyruvate kinase-luciferase coupled assay relative to control; set-up: concentration or dose not given beside the values; summary of the method: as §1
Pyruvate kinase PKM [7] = molecular target: T1, Pyruvate kinase PKM; assay: Activation of PKM2 assessed as ATP product formation at 57 uM by luminescent pyruvate kinase-luciferase coupled assay relative to fructose-1,6-bis-phosphate
Summary of the method: (§2)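 Recombinant human PKM2 (0.1 nM final) in 50 mM imidazole pH 7.2, 50 mM KCl, 7 mM MgCl2, 0.01% Tween 20, 0.05% BSA; 0.1 mM ADP, 0.5 mM PEP; 1 h at r.t., then Kinase-Glo luciferase read of ATP formed. Activation % = (c−n)/(n−i)×100 against DMSO and no-enzyme controls; 100% ≈ 2-fold over basal signal. Max response taken at 57 μM; three separate experiments.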
Target sequence in this assay (P14618 2-531 limits assumed): as above

[8] = Kinetic solubility by quantitative nitrogen detection assay; assay type: physicochemical
Summary of the method: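 Kinetic solubility was determined by quantitative nitrogen detection in three separate experiments.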

Pyruvate kinase PKM [9] = molecular target: T1, Pyruvate kinase PKM; assay: Activation of PKM2 assessed as ATP product formation by luminescent pyruvate kinase-luciferase coupled assay; conditions: read-out: AC50; summary of the method: as §2
Target sequence in this assay (P14618 whole entry): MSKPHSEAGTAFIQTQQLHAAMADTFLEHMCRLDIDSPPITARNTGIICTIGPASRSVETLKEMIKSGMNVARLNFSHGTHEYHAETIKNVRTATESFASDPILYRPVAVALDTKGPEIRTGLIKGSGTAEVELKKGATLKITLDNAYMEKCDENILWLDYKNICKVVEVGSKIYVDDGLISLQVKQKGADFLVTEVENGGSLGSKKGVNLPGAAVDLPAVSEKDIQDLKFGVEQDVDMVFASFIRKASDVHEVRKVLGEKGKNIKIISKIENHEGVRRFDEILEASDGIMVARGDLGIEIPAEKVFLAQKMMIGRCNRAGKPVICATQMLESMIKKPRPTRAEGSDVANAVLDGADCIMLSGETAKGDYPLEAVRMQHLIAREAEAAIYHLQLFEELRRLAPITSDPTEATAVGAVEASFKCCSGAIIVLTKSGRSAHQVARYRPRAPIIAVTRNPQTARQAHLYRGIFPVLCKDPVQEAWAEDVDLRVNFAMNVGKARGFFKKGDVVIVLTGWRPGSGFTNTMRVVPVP

Pyruvate kinase PKM [10] = molecular target: T1, Pyruvate kinase PKM; assay: Activation of PKM2 in presence of excess of phosphoenolpyruvate level
Target sequence in this assay (P14618 2-531 limits assumed): as the sequence (P14618 2-531 limits assumed) above

Pyruvate kinase PKM [11] = molecular target: T1, Pyruvate kinase PKM; assay: Activation of PKM2 assessed as pyruvate formation by fluorescent pyruvate kinase-lactate dehydrogenase coupled assay relative to fructose-1,6-bis-phosphate
Summary of the method: (§3)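 Kinetic PK–LDH coupled read: 10 nM hPK-M2 with 1 μM LDH in 50 mM Tris-Cl pH 8.0, 200 mM KCl, 15 mM MgCl2, 0.1 mM PEP, 4.0 mM ADP, 0.2 mM NADH. NADH fluorescence decrease was read at 30 s intervals over 3–6 min.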
Target sequence in this assay (P14618 2-531 limits assumed): as above

Pyruvate kinase PKM [12] = molecular target: T1, Pyruvate kinase PKM; assay: Activation of PKM2 assessed as reduction of Km for phosphoenolpyruvate relative to untreated control
Summary of the method: (§4)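 Steady-state kinetics were measured by the PK–LDH coupled assay at about 22 °C with 10 nM PKM2, 200 mM KCl and 15 mM MgCl2. One substrate (PEP or ADP) was varied with the other held at 4.0 mM, with or without activator. Fluorescence was converted to pmol NADH by a standard curve; initial rates (pmol/min) were fit for KM.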
Target sequence in this assay (P14618 2-531 limits assumed): as above

Pyruvate kinase PKM [13] = molecular target: T1, Pyruvate kinase PKM; assay: Activation of PKM2 assessed as effect on Km for ADP relative to untreated control; summary of the method: as §4
Pyruvate kinase PKM [14] = molecular target: T1, Pyruvate kinase PKM; assay: Activation of PKM2 assessed as pyruvate formation by fluorescent pyruvate kinase-lactate dehydrogenase coupled assay; summary of the method: as §3
Target sequence in this assay (P14618 whole entry): as the sequence (P14618 whole entry) above

Sequence of Pyruvate kinase PKLR (Homo sapiens) (P30613 whole entry, looked up): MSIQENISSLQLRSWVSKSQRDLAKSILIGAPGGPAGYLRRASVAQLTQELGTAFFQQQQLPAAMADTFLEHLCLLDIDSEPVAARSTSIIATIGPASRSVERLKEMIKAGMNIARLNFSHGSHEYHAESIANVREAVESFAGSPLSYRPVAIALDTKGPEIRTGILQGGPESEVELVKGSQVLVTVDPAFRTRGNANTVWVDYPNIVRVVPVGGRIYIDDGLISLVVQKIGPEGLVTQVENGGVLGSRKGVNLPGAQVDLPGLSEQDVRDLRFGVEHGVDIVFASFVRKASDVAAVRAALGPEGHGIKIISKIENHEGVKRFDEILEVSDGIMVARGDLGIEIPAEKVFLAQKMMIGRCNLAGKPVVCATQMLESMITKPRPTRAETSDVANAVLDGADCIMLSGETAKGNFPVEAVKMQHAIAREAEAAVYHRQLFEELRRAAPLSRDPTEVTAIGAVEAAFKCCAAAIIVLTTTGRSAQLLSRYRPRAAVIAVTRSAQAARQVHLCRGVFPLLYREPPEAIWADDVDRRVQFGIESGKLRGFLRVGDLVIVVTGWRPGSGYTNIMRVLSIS

Compound: Nc1cccc(S(=O)(=O)N2CCN(S(=O)(=O)c3c(F)cccc3F)CC2)c1
Activity [1]: < 30%
Activity (Pyruvate kinase PKM [2]): inactive
Activity [3]: < 30%
Activity [4]: < 30%
Activity (Pyruvate kinase PKM [5]): inactive
Activity [6]: < 30%
Activity (Pyruvate kinase PKM [7]): 84.4%
solubility kinetic [8]: 5.7 µM (≈ 2.38 µg/mL)
AC50 (Pyruvate kinase PKM [9]): 99 nM

Compound: COc1cc(F)c(S(=O)(=O)N2CCCN(S(=O)(=O)c3cccc(N)c3)CC2)c(F)c1
Activity [1]: < 30%
Activity (Pyruvate kinase PKM [2]): inactive
Activity [3]: < 30%
Activity [4]: < 30%
Activity (Pyruvate kinase PKM [5]): inactive
Activity [6]: < 30%
Activity (Pyruvate kinase PKM [7]): 92.5%
solubility kinetic [8]: 26.3 µM (≈ 12.1 µg/mL)
AC50 (Pyruvate kinase PKM [9]): 223 nM

Compound: O=S(=O)(c1ccc2c(c1)OCCO2)N1CCN(S(=O)(=O)c2c(F)cccc2F)CC1
Activity [1]: < 30%
Activity (Pyruvate kinase PKM [2]): inactive
Activity [3]: < 30%
Activity [4]: < 30%
Activity (Pyruvate kinase PKM [5]): inactive
Activity [6]: < 30%
Activity (Pyruvate kinase PKM [7]): 94.4%
solubility kinetic [8]: < 1.1 µM

Compound: COc1ccc(S(=O)(=O)N2CCN(S(=O)(=O)c3ccc4c(c3)OCCO4)CC2)cc1
Activity [1]: < 30%
Activity (Pyruvate kinase PKM [10]): inactive
Activity (Pyruvate kinase PKM [11]): 150%
Activity (Pyruvate kinase PKM [2]): inactive
Activity [3]: < 30%
Activity [4]: < 30%
fold change (FC) (Pyruvate kinase PKM [12]): 10
Activity (Pyruvate kinase PKM [5]): inactive
Activity [6]: < 30%
Activity (Pyruvate kinase PKM [13]): inactive
Activity (Pyruvate kinase PKM [7]): 92.2%
AC50 (Pyruvate kinase PKM [14]): 750 nM

Compound: Nc1cccc(S(=O)(=O)N2CCN(S(=O)(=O)c3ccc4c(c3)OCCO4)CC2)c1
Activity [1]: < 30%
Activity (Pyruvate kinase PKM [2]): inactive
Activity [3]: < 30%
Activity [4]: < 30%
Activity (Pyruvate kinase PKM [5]): inactive
Activity [6]: < 30%
Activity (Pyruvate kinase PKM [7]): 83.7%
solubility kinetic [8]: 7.3 µM (≈ 3.21 µg/mL)
AC50 (Pyruvate kinase PKM [9]): 43 nM

Compound: Nc1cccc(S(=O)(=O)N2CCCN(S(=O)(=O)c3ccc4c(c3)OCCO4)CC2)c1
Activity [1]: < 30%
Activity (Pyruvate kinase PKM [2]): inactive
Activity [3]: < 30%
Activity [4]: < 30%
Activity (Pyruvate kinase PKM [5]): inactive
Activity [6]: < 30%
Activity (Pyruvate kinase PKM [7]): 81.7%
solubility kinetic [8]: 51.2 µM (≈ 23.2 µg/mL)

Activity (Pyruvate kinase PKM [10]): inactive
Compound: O=P(O)(O)OC[C@H]1O[C@@](O)(COP(=O)(O)O)[C@@H](O)[C@@H]1O

Compound: COc1cc(F)c(S(=O)(=O)N2CCN(S(=O)(=O)c3cccc(N)c3)CC2)c(F)c1
Activity [1]: < 30%
Activity (Pyruvate kinase PKM [2]): inactive
Activity [3]: < 30%
Activity [4]: < 30%
Activity (Pyruvate kinase PKM [5]): inactive
Activity [6]: < 30%
Activity (Pyruvate kinase PKM [7]): 90.5%
solubility kinetic [8]: < 0.7 µM
AC50 (Pyruvate kinase PKM [9]): 26 nM

Compound: O=S(=O)(c1ccc2c(c1)OCCO2)N1CCCN(S(=O)(=O)c2c(F)cccc2F)CC1
Activity [1]: < 30%
Activity (Pyruvate kinase PKM [2]): inactive
Activity [3]: < 30%
Activity [4]: < 30%
Activity (Pyruvate kinase PKM [5]): inactive
Activity [6]: < 30%
Activity (Pyruvate kinase PKM [7]): 120%
solubility kinetic [8]: 5.6 µM (≈ 2.66 µg/mL)

Compound: C[C@@H]1CN(S(=O)(=O)c2ccc3c(c2)OCCO3)CCN1S(=O)(=O)c1c(F)cccc1F
Activity [1]: < 30%
Activity (Pyruvate kinase PKM [2]): inactive
Activity [3]: < 30%
Activity [4]: < 30%
Activity (Pyruvate kinase PKM [5]): inactive
Activity [6]: < 30%
Activity (Pyruvate kinase PKM [7]): 108%
AC50 (Pyruvate kinase PKM [9]): 2930 nM
